Experimental data from ChEMBL document CHEMBL5724801, “EUbOPEN Chemogenomics Library - Multiplex” (2024).
Values joined by “and” are separate entries in the source; they are usually repeats but may differ in a detail not shown here. Identical values can stand only once.

Test system: Fibroblast
Test: Multiplex assay against human fibroblast
Format: toxicity, cell-based
Outline: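 Phenotypes for tubulin, mitochondrial mass and membrane permeability are expressed as per cents of healthy-nucleus cells. Cells were stained live at seeding with Hoechst33342, BioTracker Green Microtubule Cytoskeleton Dye, MitoTracker Red and Annexin V Alexa Fluor 680, then imaged after compound addition on a CQ1 microscope at 37°C and 5% CO2. Machine-learning gating in CellPathfinder separated Hoechst high-intensity objects from normal cells, divided normal cells by nuclear state (healthy, pyknosed, fragmented) and divided pyknosed cells into mitotic or apoptotic.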

[1] = 12 h, 1 µM, compound concentration 1 uM
[2] = 12 h, 10 µM, compound concentration 10 uM
[3] = 24 h, 1 µM, compound concentration 1 uM
[4] = 24 h, 10 µM, compound concentration 10 uM
[5] = 48 h, 1 µM, compound concentration 1 uM
[6] = 48 h, 10 µM, compound concentration 10 uM

CN(C)C(=O)Cn1cc(-c2ccc(-c3nnc4ccccn34)cc2)cn1
Population Apoptotic (%) [1]: 57% and 55%
Population Fragmented Nuclei (%) [1]: 18% and 20%
Population Healthy Nuclei (%) [1]: 60% and 58%
Population Hoechst High Intensity Objects (%) [1]: 5%
Population Membrane Permeable-Phenotype (%) [1]: 1% and 7%
Population Mitochondria Different-Phenotype (%) [1]: 3% and 7%
Population Mitotic Cells (%) [1]: 42% and 44%
Population Normal (%) [1]: 94%
Population Pyknosed Nuclei (%) [1]: 21% and 20%
Population Tubulin-Different-Phenotype (%) [1]: 22% and 42%
Total Cell Count [1]: 139 and 152
Population Apoptotic (%) [2]: 52% and 39%
Population Healthy Nuclei (%) [2]: 63% and 38%
Population Hoechst High Intensity Objects (%) [2]: 3% and 8%
Population Membrane Permeable-Phenotype (%) [2]: 0% and 15%
Population Mitochondria Different-Phenotype (%) [2]: 6% and 18%
Population Mitotic Cells (%) [2]: 47% and 60%
Population Normal (%) [2]: 96% and 91%
Population Pyknosed Nuclei (%) [2]: 28% and 29%
Population Tubulin-Different-Phenotype (%) [2]: 31% and 70%
Total Cell Count [2]: 140 and 123
Population Apoptotic (%) [3]: 56% and 54%
Population Fragmented Nuclei (%) [3]: 23%
Population Healthy Nuclei (%) [3]: 60%
Population Hoechst High Intensity Objects (%) [3]: 0% and 4%
Population Membrane Permeable-Phenotype (%) [3]: 2% and 4%
Population Mitochondria Different-Phenotype (%) [3]: 1% and 3%
Population Mitotic Cells (%) [3]: 43% and 45%
Population Normal (%) [3]: 99% and 95%
Population Pyknosed Nuclei (%) [3]: 16%
Population Tubulin-Different-Phenotype (%) [3]: 25% and 41%
Total Cell Count [3]: 144 and 142
Population Apoptotic (%) [4]: 65% and 26%
Population Healthy Nuclei (%) [4]: 65% and 40%
Population Hoechst High Intensity Objects (%) [4]: 5% and 9%
Population Membrane Permeable-Phenotype (%) [4]: 2% and 10%
Population Mitochondria Different-Phenotype (%) [4]: 5% and 6%
Population Mitotic Cells (%) [4]: 34% and 73%
Population Normal (%) [4]: 94% and 90%
Population Pyknosed Nuclei (%) [4]: 24% and 22%
Population Tubulin-Different-Phenotype (%) [4]: 25% and 71%
Total Cell Count [4]: 140 and 126
Population Apoptotic (%) [5]: 58% and 42%
Population Fragmented Nuclei (%) [5]: 22% and 28%
Population Healthy Nuclei (%) [5]: 61% and 52%
Population Hoechst High Intensity Objects (%) [5]: 1% and 5%
Population Membrane Permeable-Phenotype (%) [5]: 4% and 6%
Population Mitochondria Different-Phenotype (%) [5]: 4% and 2%
Population Mitotic Cells (%) [5]: 41% and 57%
Population Normal (%) [5]: 98% and 94%
Population Pyknosed Nuclei (%) [5]: 16% and 18%
Population Tubulin-Different-Phenotype (%) [5]: 29% and 46%
Total Cell Count [5]: 151 and 147
Population Apoptotic (%) [6]: 52% and 60%
Population Fragmented Nuclei (%) [6]: 16% and 44%
Population Healthy Nuclei (%) [6]: 66% and 47%
Population Hoechst High Intensity Objects (%) [6]: 2% and 3%
Population Membrane Permeable-Phenotype (%) [6]: 0% and 18%
Population Mitochondria Different-Phenotype (%) [6]: 2% and 8%
Population Mitotic Cells (%) [6]: 47% and 40%
Population Normal (%) [6]: 97% and 96%
Population Pyknosed Nuclei (%) [6]: 17% and 7%
Population Tubulin-Different-Phenotype (%) [6]: 38% and 73%
Total Cell Count [6]: 137 and 131

COc1ccccc1N1CCN(CCCCNC(=O)c2ccc3ccccc3c2)CC1.Cl
Population Apoptotic (%) [1]: 52% and 40%
Population Fragmented Nuclei (%) [1]: 19% and 20%
Population Healthy Nuclei (%) [1]: 68% and 63%
Population Mitotic Cells (%) [1]: 47% and 59%
Population Normal (%) [1]: 95% and 96%
Population Tubulin-Different-Phenotype (%) [1]: 35% and 42%
Total Cell Count [1]: 194 and 148
Population Apoptotic (%) [2]: 58% and 39%
Population Fragmented Nuclei (%) [2]: 32% and 40%
Population Healthy Nuclei (%) [2]: 52% and 34%
Population Mitotic Cells (%) [2]: 41% and 60%
Population Normal (%) [2]: 96% and 89%
Population Tubulin-Different-Phenotype (%) [2]: 79% and 90%
Total Cell Count [2]: 194 and 144
Population Apoptotic (%) [3]: 39% and 60%
Population Fragmented Nuclei (%) [3]: 14% and 26%
Population Healthy Nuclei (%) [3]: 73% and 60%
Population Mitotic Cells (%) [3]: 60% and 40%
Population Normal (%) [3]: 98% and 96%
Population Tubulin-Different-Phenotype (%) [3]: 31% and 40%
Total Cell Count [3]: 193 and 156
Population Apoptotic (%) [4]: 66% and 69%
Population Fragmented Nuclei (%) [4]: 32% and 41%
Population Healthy Nuclei (%) [4]: 56% and 41%
Population Mitotic Cells (%) [4]: 33% and 30%
Population Normal (%) [4]: 95% and 91%
Population Tubulin-Different-Phenotype (%) [4]: 85% and 81%
Total Cell Count [4]: 206 and 154
Population Apoptotic (%) [5]: 42% and 29%
Population Fragmented Nuclei (%) [5]: 21% and 34%
Population Healthy Nuclei (%) [5]: 70% and 54%
Population Mitotic Cells (%) [5]: 57% and 70%
Population Normal (%) [5]: 96% and 95%
Population Tubulin-Different-Phenotype (%) [5]: 38% and 39%
Total Cell Count [5]: 199 and 167
Population Apoptotic (%) [6]: 73% and 75%
Population Fragmented Nuclei (%) [6]: 33% and 38%
Population Healthy Nuclei (%) [6]: 57% and 56%
Population Mitotic Cells (%) [6]: 26% and 25%
Population Tubulin-Different-Phenotype (%) [6]: 89% and 82%
Total Cell Count [6]: 224 and 168
